Assay results from paper PMC6440678 (Clinical and Translational Science, 2018).

How the values were obtained:
[1] = Plasma pharmacokinetics of PF‐04447943, phase Ib study; type: in vivo, human; details: for AUC0−12 (dn) / Cmax (dn): dose normalized to 1 mg; for AUC0−12 (dn) / Cmax (dn) / Cmax: geometric mean (geometric %CV); for Tmax / Cmax / AUC(0-t): human, plasma; for Tmax / Cmax: oral; for AUC(0-t): po
[2] = system: Townes SCD mice; details: PF‐04447943 alone, pretreatment; cited from earlier work
[3] = system: cGMP in cerebral spinal fluid; details: systemic administration; cited from earlier work
[4] = system: HbF and Hb levels; experiment: Hematology; type: in vivo, human; details: day 29, 5‐mg or 25‐mg twice‐daily groups
Summary of the method: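 Stable SCD patients randomized 3:1 active:placebo to oral test compound 5 mg or 25 mg or placebo, twice daily ~12 h apart with water for 29 (+1) days. HbF (%) was measured centrally at baseline and before dosing on day 29. Baseline HbF was classed low (<10%) or high (≥10%), split at the sample median.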

[5] = system: neutrophil‐platelet and monocyte‐platelet aggregates; experiment: Leukocyte‐platelet aggregates by flow cytometry in SCD patients; type: in vivo, human; details: day 29, 25 mg twice daily
Summary of the method: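 Citrated whole blood was taken before dosing on days 1, 2, 7, 14, 21 and 29 and at baseline. Within 30 min it was mixed with FacsLysing solution and refrigerated, then spun 5 min at 500 g. Cells were resuspended in HEPES/NaCl/0.5% BSA, pH 7.4, and stained with PC5-anti-CD14 plus PE-CD42a or isotype. Flow cytometry reported aggregates as % cells and size as CD42a MFI. Day-29 percent change was estimated by repeated-measures model, with Holm-Bonferroni-adjusted P.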

[6] = system: cGMP in mouse brain tissue; details: systemic administration; cited from earlier work
[7] = system: plasma cGMP; experiment: Plasma cGMP levels in SCD patients; type: in vivo, human; details: PF‐04447943 treatment, current study (data not shown)
[8] = system: patients with stable sickle cell disease; experiment: Safety and tolerability, phase Ib study; type: in vivo, human
[9] = system: Berkeley SCD mouse model; details: administered after a challenge; cited from earlier work
[10] = system: hospitalized patients with SCD and VOC; details: randomized, placebo‐controlled; cited from earlier work
[11] = 5 mg twice daily, % of patients

## C[C@@H]1CN(Cc2ncccn2)C[C@H]1c1nc2c(cnn2C2CCOCC2)c(=O)[nH]1 [PF‐04447943, 6‐[(3S,4S)‐4‐methyl‐1‐(pyrimidin‐2‐ylmethyl)pyrrolidin‐3‐yl]‐1‐(tetrahydro‐2H‐pyran‐4‐yl)‐1,5‐dihydro‐4H‐pyrazolo[3,4‐d]pyrimidin‐4‐one]
[1]; 5 and 25 mg, day 1
  dose proportionality of plasma exposure (AUC0‐12, Cmax): dose proportional
[1]; day 1, 5 mg
  AUC0−12 (dn): 48 (35) ng·h/mL/mg
  Cmax (dn): 9.2 (39) ng/mL/mg
[1]; day 1, 25 mg
  AUC0−12 (dn): 47 (29) ng·h/mL/mg
  Cmax (dn): 9.9 (31) ng/mL/mg
[1]; 5 mg
  Tmax: 1.9 h
  AUC(0-t): 242 ng·h/mL
[1]; 5 mg, day 1, 5 mg
  Cmax: 45.8 ng/mL
[1]; 25 mg
  Tmax: 1 h
  AUC(0-t): 1170 ng·h/mL
[1]; 25 mg, day 1, 25 mg
  Cmax: 248 ng/mL
[2]
  number of neutrophil‐platelet aggregates: decrease in neutrophil‐platelet aggregates
[3]
  cGMP in cerebral spinal fluid in the rat: dose‐dependent increases
[4]
  change in HbF level: No significant changes
[5]; adjusted P = 0.018
  reduction from baseline in size of neutrophil‐platelet aggregates: 34%
[5]; adjusted P = 0.025
  reduction from baseline in number of circulating monocyte‐platelet aggregates: 52%
[5]; adjusted P = 0.095
  reduction from baseline in number of neutrophil‐platelet aggregates: 46%
[5]; adjusted P = 0.140
  reduction from baseline in size of circulating monocyte‐platelet aggregates: 36%
[6]
  cGMP in mouse brain tissue: accumulation of cGMP in mouse brain tissue
[7]
  change in plasma cGMP levels: no significant changes
[8]; 5 mg twice daily
  patients who experienced sickle cell pain crisis: 14%
[8]; [11]
  treatment‐related AE: dizziness: 0%
  treatment‐related AE: fatigue: 0%
[8]; 5 mg twice daily, up to 29 days, % of patients
  treatment‐related AE: headache: 0%
[8]; 25 mg twice daily
  patients who experienced sickle cell pain crisis: 13%
[8]; 25 mg twice daily, % of patients
  treatment‐related AE: dizziness: 13%
[8]; 5 and 25 mg twice daily
  deaths during the study: No deaths occurred
[8]; 5 and 25 mg twice daily, 29‐day treatment period
  tolerability: well tolerated

## C[C@@H]1O[C@@H](O[C@@H]2[C@@H](NC(=O)c3cc(=O)[nH]c(=O)[nH]3)C[C@@H](C(=O)NCCNC(=O)COCCOCC(=O)Nc3cc(S(=O)(=O)O)cc4cc(S(=O)(=O)O)cc(S(=O)(=O)O)c34)C[C@H]2O[C@@H]2O[C@H](CO)[C@H](O)[C@H](O[C@@H](CC3CCCCC3)C(=O)O)[C@H]2OC(=O)c2ccccc2)[C@@H](O)[C@H](O)[C@@H]1O [rivipansel]
[9]
  leukocyte adhesion: reduced leukocyte adhesion
[10]
  time to VOC resolution, length of stay, parenteral opioid requirement: trends toward improved
